Source: ChEMBL document CHEMBL3769320, “Cell Penetrant Inhibitors of the KDM4 and KDM5 Families of Histone Lysine Demethylases. 2. Pyrido[3,4-d]pyrimidin-4(3H)-one Derivatives” (J Med Chem, 2016)

What was measured:
[1] = target: T1, Lysine-specific demethylase 4C (Homo sapiens, UniProt Q9H3R0); assay: Inhibition of N-terminal his-tagged full-length human KDM4C transfected in U2OS cells assessed as inhibition of H3K9Me3 demethylation for 24 hrs; type: cell-based
T1 sequence (Q9H3R0 whole entry): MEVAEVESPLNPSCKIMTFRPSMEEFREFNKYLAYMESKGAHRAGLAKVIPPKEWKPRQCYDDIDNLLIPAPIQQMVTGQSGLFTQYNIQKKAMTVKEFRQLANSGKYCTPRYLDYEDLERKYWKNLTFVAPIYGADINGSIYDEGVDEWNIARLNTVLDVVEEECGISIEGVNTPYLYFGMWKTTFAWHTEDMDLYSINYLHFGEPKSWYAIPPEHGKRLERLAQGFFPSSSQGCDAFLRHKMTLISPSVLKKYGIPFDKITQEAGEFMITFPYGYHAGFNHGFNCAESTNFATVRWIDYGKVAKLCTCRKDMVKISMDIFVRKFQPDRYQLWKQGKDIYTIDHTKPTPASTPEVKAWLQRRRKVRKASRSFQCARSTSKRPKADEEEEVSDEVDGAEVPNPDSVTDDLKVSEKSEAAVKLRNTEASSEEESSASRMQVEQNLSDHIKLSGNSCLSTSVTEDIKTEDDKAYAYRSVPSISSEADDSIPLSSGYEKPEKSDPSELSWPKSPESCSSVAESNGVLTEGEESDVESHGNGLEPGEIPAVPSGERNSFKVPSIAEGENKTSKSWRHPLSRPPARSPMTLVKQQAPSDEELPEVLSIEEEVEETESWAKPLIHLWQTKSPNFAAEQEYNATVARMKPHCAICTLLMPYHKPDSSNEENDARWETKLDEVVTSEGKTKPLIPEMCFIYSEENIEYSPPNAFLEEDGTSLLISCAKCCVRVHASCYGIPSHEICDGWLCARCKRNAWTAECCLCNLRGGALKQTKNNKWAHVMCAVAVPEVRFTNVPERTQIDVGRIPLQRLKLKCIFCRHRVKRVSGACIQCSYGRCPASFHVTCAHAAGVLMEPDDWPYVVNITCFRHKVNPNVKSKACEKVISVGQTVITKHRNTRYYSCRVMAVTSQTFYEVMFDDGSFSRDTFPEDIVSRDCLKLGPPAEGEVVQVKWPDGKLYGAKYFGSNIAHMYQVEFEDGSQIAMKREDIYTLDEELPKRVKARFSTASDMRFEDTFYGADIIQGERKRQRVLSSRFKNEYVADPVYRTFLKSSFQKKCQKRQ

[2] = target: T1, Lysine-specific demethylase 4C; assay: Inhibition of N-terminal his-tagged human KDM4C expressed in Escherichia coli BL21(DE3) using trimethylated peptide substrate by RFMS assay
physchem = conditions: buffer, pH 7.4
[3] = target: Lysine-specific demethylase 6B (Homo sapiens, UniProt O15054); assay: Inhibition of KDM6B (unknown origin) by RFMS assay
[4] = target: T2, Lysine-specific demethylase 4A (Homo sapiens, UniProt O75164); assay: Inhibition of KDM4A (unknown origin) by RFMS assay
T2 sequence (O75164 whole entry): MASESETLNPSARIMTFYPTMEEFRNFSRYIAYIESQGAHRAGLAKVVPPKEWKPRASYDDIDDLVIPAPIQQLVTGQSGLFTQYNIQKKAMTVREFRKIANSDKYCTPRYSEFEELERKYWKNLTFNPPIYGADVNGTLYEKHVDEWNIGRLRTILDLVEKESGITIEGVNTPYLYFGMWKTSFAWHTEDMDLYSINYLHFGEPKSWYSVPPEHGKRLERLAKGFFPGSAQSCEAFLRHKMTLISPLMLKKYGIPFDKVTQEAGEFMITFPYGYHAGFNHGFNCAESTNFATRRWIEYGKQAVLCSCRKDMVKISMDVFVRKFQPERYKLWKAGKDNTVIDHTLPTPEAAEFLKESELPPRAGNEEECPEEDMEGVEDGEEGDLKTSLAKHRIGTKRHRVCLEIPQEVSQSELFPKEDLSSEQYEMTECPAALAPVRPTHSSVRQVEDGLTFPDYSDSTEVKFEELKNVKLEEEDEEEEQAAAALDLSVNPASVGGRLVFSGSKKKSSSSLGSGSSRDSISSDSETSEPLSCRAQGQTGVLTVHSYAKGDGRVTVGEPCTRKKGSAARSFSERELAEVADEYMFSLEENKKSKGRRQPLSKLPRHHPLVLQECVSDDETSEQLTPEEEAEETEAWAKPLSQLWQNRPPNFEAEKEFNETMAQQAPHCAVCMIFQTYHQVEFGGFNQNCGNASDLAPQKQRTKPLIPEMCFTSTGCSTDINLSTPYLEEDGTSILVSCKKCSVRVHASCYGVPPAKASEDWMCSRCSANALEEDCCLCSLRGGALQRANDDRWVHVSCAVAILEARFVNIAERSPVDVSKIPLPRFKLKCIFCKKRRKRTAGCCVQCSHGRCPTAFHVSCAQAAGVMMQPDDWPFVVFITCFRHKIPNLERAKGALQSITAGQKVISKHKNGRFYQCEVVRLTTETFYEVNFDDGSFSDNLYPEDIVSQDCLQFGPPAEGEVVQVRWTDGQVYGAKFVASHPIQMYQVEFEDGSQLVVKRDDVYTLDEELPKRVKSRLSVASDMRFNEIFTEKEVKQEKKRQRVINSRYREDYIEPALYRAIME

Prolyl hydroxylase EGLN3 = Prolyl hydroxylase EGLN3 (Homo sapiens, UniProt Q9H6Z9); assay: Inhibition of full-length EGLN3 (unknown origin) expressed in Escherichia coli BL21(DE3) cells by HTRF assay
[5] = target: T3, Lysine-specific demethylase 5C (Homo sapiens, UniProt P41229); assay: Inhibition of KDM5C catalytic domain (1 -764 aa) (unknown origin) expressed in Sf9 cells using H3K4Me3 peptide as substrate by RFMS assay
[6] = target: T1, Lysine-specific demethylase 4C; assay: Inhibition of N-terminal HALO-tagged full-length human KDM4C transfected in U2OS cells assessed as inhibition of H3K9Me3 demethylation for 24 hrs
[7] = target: T4, Lysine-specific demethylase 4D (Homo sapiens, UniProt Q6B0I6); assay: Inhibition of KDM4D (unknown origin) by RFMS assay
T4 sequence (Q6B0I6 whole entry): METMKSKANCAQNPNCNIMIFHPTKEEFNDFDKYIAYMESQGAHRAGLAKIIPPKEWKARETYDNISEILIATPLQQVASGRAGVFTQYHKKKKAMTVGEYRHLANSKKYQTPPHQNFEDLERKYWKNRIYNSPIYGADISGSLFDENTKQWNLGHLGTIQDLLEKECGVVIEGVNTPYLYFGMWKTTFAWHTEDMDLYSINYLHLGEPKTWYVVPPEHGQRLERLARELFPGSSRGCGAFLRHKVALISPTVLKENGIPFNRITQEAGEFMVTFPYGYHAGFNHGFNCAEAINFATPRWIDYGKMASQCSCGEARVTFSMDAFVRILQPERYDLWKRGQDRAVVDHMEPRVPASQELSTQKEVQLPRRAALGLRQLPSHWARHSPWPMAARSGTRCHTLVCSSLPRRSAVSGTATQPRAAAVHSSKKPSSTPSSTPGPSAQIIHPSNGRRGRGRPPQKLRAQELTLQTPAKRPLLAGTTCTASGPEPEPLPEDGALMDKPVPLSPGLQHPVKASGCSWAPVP

[8] = target: T5, Lysine-specific demethylase 4E (Homo sapiens, UniProt B2RXH2); assay: Inhibition of KDM4E (unknown origin) by RFMS assay
T5 sequence (B2RXH2 whole entry): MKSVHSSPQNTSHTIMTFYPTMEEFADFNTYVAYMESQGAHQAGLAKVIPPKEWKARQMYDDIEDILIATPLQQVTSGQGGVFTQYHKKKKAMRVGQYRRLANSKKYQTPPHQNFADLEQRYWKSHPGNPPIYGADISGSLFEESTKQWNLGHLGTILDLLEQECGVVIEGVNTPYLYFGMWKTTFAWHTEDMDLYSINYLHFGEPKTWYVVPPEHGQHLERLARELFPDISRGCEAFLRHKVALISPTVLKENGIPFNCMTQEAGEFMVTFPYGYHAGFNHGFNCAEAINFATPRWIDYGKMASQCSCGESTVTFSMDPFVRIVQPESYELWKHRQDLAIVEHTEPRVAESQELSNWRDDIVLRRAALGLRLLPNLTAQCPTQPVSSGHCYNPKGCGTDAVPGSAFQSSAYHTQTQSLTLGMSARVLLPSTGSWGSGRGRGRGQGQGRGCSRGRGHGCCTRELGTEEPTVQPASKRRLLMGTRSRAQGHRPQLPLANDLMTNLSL

[9] = target: T3, Lysine-specific demethylase 5C; assay: Inhibition of human KDM5C transfected in U2OS cells assessed as inhibition of […] demethylation for 24 hrs; type: cell-based
Outline: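 High-content cell imaging assay in U2OS cells overexpressing KDM5C, the same cell type as the KDM4C cellular mechanistic assay. Cellular potency reported as pIC50.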

Chain of Prolyl hydroxylase EGLN3 (Q9H6Z9 whole entry, the tested form may be a part): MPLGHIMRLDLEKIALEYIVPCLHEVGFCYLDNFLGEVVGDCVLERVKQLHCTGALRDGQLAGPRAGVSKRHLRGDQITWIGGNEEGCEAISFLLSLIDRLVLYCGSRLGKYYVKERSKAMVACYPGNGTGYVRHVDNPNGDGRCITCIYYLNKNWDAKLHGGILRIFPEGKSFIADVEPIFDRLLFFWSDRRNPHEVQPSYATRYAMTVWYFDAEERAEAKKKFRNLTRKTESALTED
Chain of Lysine-specific demethylase 6B (O15054 whole entry): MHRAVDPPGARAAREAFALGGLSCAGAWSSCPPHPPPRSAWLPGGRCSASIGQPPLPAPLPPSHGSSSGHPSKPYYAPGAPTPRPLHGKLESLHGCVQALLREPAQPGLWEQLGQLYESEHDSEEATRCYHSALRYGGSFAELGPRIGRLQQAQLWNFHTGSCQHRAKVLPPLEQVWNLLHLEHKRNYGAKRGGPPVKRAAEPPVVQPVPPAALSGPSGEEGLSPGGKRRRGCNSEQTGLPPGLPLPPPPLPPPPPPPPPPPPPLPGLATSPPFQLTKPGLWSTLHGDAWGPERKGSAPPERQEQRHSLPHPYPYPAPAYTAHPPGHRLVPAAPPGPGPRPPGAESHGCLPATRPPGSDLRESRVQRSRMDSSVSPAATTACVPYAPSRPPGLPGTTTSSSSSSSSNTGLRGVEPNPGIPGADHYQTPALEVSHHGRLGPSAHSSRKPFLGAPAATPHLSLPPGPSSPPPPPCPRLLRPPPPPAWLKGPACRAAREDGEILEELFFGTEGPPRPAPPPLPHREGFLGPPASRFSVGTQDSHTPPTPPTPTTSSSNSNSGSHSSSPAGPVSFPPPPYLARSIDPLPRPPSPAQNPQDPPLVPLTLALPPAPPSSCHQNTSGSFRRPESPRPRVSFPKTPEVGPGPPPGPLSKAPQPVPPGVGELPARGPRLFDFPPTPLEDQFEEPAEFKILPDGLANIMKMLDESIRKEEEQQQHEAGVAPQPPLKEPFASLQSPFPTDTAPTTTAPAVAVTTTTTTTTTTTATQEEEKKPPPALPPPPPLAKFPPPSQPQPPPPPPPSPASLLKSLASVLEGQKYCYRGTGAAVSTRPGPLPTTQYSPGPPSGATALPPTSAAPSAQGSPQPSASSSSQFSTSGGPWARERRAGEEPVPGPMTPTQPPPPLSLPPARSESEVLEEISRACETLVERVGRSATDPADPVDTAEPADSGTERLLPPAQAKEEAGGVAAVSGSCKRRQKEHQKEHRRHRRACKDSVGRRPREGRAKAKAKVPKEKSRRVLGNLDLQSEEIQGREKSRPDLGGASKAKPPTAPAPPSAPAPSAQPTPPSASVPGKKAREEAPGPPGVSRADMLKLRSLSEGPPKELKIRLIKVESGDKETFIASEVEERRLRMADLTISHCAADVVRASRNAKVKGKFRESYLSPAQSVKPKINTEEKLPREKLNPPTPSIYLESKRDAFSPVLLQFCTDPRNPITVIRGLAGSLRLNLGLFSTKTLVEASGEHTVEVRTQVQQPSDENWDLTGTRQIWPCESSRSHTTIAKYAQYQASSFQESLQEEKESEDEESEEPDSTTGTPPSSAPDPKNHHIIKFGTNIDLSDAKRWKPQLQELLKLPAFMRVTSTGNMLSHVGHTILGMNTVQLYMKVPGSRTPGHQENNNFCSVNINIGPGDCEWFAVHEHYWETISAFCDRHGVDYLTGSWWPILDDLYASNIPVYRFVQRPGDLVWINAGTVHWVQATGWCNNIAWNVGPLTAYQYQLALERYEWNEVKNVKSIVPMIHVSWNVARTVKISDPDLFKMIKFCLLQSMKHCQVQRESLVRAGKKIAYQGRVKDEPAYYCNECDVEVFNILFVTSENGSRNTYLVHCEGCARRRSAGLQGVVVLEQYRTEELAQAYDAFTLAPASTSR
T3 sequence (P41229 whole entry, the tested form may be a part): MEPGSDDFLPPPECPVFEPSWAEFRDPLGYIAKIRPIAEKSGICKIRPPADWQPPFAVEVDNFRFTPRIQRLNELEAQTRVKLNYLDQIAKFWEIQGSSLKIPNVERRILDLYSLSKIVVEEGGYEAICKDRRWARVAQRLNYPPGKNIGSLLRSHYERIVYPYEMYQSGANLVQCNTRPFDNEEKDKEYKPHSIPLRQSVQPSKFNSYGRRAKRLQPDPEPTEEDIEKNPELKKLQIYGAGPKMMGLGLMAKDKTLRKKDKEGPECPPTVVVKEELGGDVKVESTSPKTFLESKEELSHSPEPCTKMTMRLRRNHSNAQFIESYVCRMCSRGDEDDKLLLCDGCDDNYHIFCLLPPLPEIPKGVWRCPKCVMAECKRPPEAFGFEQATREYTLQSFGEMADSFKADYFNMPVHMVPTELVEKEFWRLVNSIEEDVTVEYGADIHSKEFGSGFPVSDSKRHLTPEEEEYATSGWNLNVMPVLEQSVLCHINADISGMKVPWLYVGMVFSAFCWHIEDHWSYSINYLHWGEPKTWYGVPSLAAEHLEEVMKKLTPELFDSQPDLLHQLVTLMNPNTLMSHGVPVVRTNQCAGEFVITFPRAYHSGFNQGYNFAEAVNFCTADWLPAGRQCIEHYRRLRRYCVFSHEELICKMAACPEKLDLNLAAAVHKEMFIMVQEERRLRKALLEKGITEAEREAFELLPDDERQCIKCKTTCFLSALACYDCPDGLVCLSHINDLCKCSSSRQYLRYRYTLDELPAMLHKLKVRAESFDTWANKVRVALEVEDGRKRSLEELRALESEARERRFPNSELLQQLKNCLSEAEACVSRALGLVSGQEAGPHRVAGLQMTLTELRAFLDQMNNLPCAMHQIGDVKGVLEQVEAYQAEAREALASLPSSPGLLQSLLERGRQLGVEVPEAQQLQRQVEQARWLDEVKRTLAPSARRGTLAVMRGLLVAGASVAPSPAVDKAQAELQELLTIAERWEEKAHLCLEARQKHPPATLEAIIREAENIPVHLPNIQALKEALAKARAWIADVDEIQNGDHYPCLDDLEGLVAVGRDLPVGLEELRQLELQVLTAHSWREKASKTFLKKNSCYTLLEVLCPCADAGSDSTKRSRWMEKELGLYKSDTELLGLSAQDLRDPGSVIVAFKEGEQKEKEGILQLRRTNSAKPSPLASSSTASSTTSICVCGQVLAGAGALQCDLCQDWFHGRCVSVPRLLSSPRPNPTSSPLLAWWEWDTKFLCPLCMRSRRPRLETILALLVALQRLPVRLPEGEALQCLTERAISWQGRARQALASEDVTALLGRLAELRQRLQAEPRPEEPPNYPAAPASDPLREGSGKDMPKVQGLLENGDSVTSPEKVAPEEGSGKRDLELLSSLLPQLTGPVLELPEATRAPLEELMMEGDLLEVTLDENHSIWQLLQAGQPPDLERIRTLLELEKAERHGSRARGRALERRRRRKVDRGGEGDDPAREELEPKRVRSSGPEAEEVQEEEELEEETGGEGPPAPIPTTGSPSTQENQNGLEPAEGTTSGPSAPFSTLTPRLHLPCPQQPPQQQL

Row | IC50 [1] [µM] | IC50 [2] [nM] | logD (physchem) | SMILES | also measured
1 | > 100 | 2000 | 2.8 | O=c1[nH]c(OCc2ccccc2)nc2cnccc12 | –
2 | 10 | 501 | – | O=c1[nH]c(Oc2ccc(Cl)cc2)nc2cnccc12 | –
3 | 5.01 | 501 | 0.7 | CC(C)n1cc(Oc2nc3cnccc3c(=O)[nH]2)cn1 | –
4 | 5.01 | 631 | 2.9 | O=c1[nH]c(Oc2cnn(CC3CCCCC3)c2)nc2cnccc12 | IC50 [3]: > 100 µM; IC50 [4]: 631 nM; IC50 (Prolyl hydroxylase EGLN3): > 100 µM; IC50 [5]: 79.4 nM; IC50 [6]: 2000 nM; IC50 [7]: 398 nM; IC50 [8]: 501 nM; IC50 ([9]; read-out: IC50): 2.5 µM
5 | 7.94 | 398 | -0.6 | O=c1[nH]c(Oc2cn[nH]c2)nc2cnccc12 | –
6 | 25.1 | 3160 | 3.7 | O=c1[nH]c(OC2CCCCC2)nc2cnccc12 | –
7 | – | > 100000 | – | O=c1[nH][nH]c2cnccc12 | –
8 | – | ≥ 100000 | – | O=c1ncn(CCCc2ccccc2)c2cnccc12 | –
9 | 3.98 | 398 | 2.2 | O=c1[nH]c(Oc2cnn(C3CCCCC3)c2)nc2cnccc12 | –
10 | 2.51 | 501 | 2.9 | O=c1[nH]c(Oc2cnn(C3CCCCCC3)c2)nc2cnccc12 | –
11 | – | 631 | 1.7 | O=c1[nH]c(Oc2cnn(C3CCCC3)c2)nc2cnccc12 | IC50 [3]: > 100 µM; IC50 [4]: 794 nM; IC50 (Prolyl hydroxylase EGLN3): > 100 µM; IC50 [5]: 126 nM; IC50 [6]: 2000 nM; IC50 [7]: 501 nM; IC50 [8]: 398 nM; IC50 ([9]; read-out: IC50): 2.5 µM; IC50 ([9]; read-out: pIC50 (converted)): 5.01 µM
12 | 3.98 | 398 | 1.9 | O=c1[nH]c(Oc2cnn(-c3ccccc3)c2)nc2cnccc12 | –
13 | – | > 100000 | – | O=c1[nH]ccc2cnccc12 | –
14 | > 100 | 3160 | 4.5 | O=c1[nH]c(OCC2CCCCC2)nc2cnccc12 | –
15 | 6.31 | 631 | 2 | COc1cccc(Cn2cc(Oc3nc4cnccc4c(=O)[nH]3)cn2)c1 | –
16 | – | 398 | 1.1 | O=c1[nH]c(Oc2ccc(Cl)c(O)c2)nc2cnccc12 | IC50 [3]: > 100 µM; IC50 [4]: 398 nM; IC50 (Prolyl hydroxylase EGLN3): > 100 µM; IC50 [5]: 200 nM; IC50 [6]: 2000 nM; IC50 [7]: 316 nM; IC50 [8]: 126 nM; IC50 ([9]; read-out: pIC50 (converted)): 31.6 µM

Row | IC50 [1] [µM] | IC50 [2] [nM] | logD (physchem) | SMILES | also measured
17 | 12.6 | 501 | -0.2 | O=c1[nH]c(Oc2cccnc2)nc2cnccc12 | –
18 | – | > 100000 | – | O=c1[nH]ncc2cnccc12 | –
19 | – | 25100 | – | O=c1ncn(Cc2ccccc2)c2cnccc12 | –
20 | > 100 | 2510 | 0 | Cc1nn(C)cc1Oc1nc2cnccc2c(=O)[nH]1 | –
21 | 12.6 | 631 | 0.3 | O=c1[nH]c(Oc2cnn(Cc3cccnc3)c2)nc2cnccc12 | –
22 | – | 2000 | -0.2 | Cc1c(Oc2nc3cnccc3c(=O)[nH]2)cnn1C | –
23 | – | 2000 | – | O=c1[nH]c(-c2cncc(F)c2)nc2cnccc12 | –
24 | – | 7940 | – | O=c1[nH]c(-c2cccnc2)nc2cnccc12 | –
25 | 10 | 200 | 0.3 | O=c1[nH]c(Oc2cccc(O)c2)nc2cnccc12 | –
26 | – | – | – | Nc1cnccc1C(=O)O | IC50 [8]: 1260 nM
27 | 7.94 | 398 | -0.3 | Cn1cc(Oc2nc3cnccc3c(=O)[nH]2)cn1 | –
28 | – | 20000 | – | O=c1[nH]c(-c2ccccc2)nc2cnccc12 | –
29 | – | 1000 | 1.5 | CC(C)c1ccc(Oc2nc3cnccc3c(=O)[nH]2)cn1 | IC50 [4]: 1580 nM; IC50 [5]: 126 nM; IC50 [6]: 2000 nM; IC50 [7]: 631 nM; IC50 [8]: 398 nM; IC50 ([9]; read-out: pIC50 (converted)): 50.1 µM
30 | 12.6 | 631 | 1.2 | O=c1[nH]c(Oc2ccccc2)nc2cnccc12 | –
31 | > 100 | > 100000 | – | O=c1[nH]c(Oc2cnn(Cc3ccccc3)c2)nc2ncccc12 | IC50 [3]: > 100 µM; IC50 [4]: > 100000 nM; IC50 (Prolyl hydroxylase EGLN3): > 100 µM; IC50 [5]: 31600 nM; IC50 [7]: > 100000 nM; IC50 [8]: > 100000 nM; IC50 ([9]; read-out: pIC50 (converted)): > 100 µM
